From ChEMBL document CHEMBL2163205 (J Med Chem, 2012)
In brackets after ≈: the same amount, converted by molar mass.

Tests used:
Cathepsin B = Cathepsin B (Homo sapiens, UniProt P07858); assay: Inhibition of human recombinant CatB assessed as suppression of enzyme-mediated Z-Arg-Arg-AMC cleavage by QFRET assay
Summary of the method: (§1)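 Recombinant human Cat B at 0.5 nM final was preincubated with compound for 30 min at room temperature. Z-Arg-Arg-AMC (100 μM final) was added in potassium phosphate buffer, pH 6.4, incubated 1 h, then stopped with acetic acid. Fluorescence read at ex 360/em 425 nm with background correction; IC50 by nonlinear regression.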

[1] = Intrinsic clearance in rat hepatocytes assessed as metabolic turnover measured per 10^6 cells; assay type: ADME, cell-based, Hepatocyte
Summary of the method: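 Intrinsic clearance from in vitro hepatocyte incubation, expressed in μL/min/10⁶ cells. Each value is the mean of at least n = 2 experiments.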

[2] = Lipophilicity, log D of the compound at pH 7.4; settings: buffer
Procathepsin L = Procathepsin L (Homo sapiens, UniProt P07711); assay: Inhibition of human recombinant CatL assessed as suppression of enzyme-mediated Z-Phe-Arg-AMC cleavage by QFRET assay
Summary of the method: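 Recombinant human Cat L at 0.1 nM final was preincubated with compound for 30 min, then Z-Phe-Arg-AMC (10 μM final) was added. QFRET cleavage was run 1 h at room temperature and stopped with acetic acid. Fluorescence read at ex 360/em 425 nm; IC50 by variable-slope nonlinear regression.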

Cathepsin S = Cathepsin S (Homo sapiens, UniProt P25774); assay: Inhibition of human recombinant CatS assessed as suppression of enzyme-mediated Z-Val-Val-Arg-AMC cleavage by QFRET assay
Summary of the method: as §1, with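 “S” for “B”, “Z-Val-Val-Arg-AMC” for “Z-Arg-Arg-AMC”, “AMC fluorescence” for “Fluorescence”, “nm;” for “nm with background correction;”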

[3] = Intrinsic clearance in human liver microsomes assessed as metabolic turnover
[4] = Aqueous solubility of the compound at pH 7.4; settings: buffer
Cathepsin K = target: T1, Cathepsin K (Homo sapiens, UniProt P43235); assay: Inhibition of human recombinant CatK assessed as suppression of enzyme-mediated Z-Phe-Arg-AMC cleavage incubated for 1 hrs by QFRET assay
T1 sequence (P43235 whole entry): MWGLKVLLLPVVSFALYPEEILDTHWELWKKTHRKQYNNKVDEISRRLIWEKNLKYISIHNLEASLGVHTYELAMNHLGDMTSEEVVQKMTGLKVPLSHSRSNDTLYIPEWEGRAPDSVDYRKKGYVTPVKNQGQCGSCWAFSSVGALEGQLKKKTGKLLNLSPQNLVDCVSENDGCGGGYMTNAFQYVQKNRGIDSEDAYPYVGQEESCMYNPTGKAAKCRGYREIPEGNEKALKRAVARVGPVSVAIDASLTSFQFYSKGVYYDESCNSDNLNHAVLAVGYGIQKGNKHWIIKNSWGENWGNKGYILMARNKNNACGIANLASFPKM

[5] = Intrinsic clearance in rat liver microsomes assessed as metabolic turnover
Homo sapiens = organism: Homo sapiens; assay: Selectivity ratio of IC50 for human recombinant CatS to IC50 for human recombinant CatK
Summary of the method: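 Quenched-FRET cleavage assays with in-house recombinant human enzymes at 0.5 nM final. Cat K used 50 μM Z-Phe-Arg-AMC at pH 5.5 (acetate/EDTA). Cat S used 100 μM Z-Val-Val-Arg-AMC at pH 6.4 (potassium phosphate). Compounds were preincubated 30 min at RT, then reacted 1 h, stopped with acetic acid and read at ex 360/em 425 nm. Twelve concentrations; IC50s from variable-slope nonlinear regression; ratio Cat S/Cat K.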

[6] = Fraction unbound at serum; assay type: ADME, cell-free
Summary of the method: (§2)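 Serum or plasma protein binding reported as percentage free. Each value is the mean of at least n = 2 experiments.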

[7] = Oral bioavailability in Alderley Park Han Wistar rat at 2.0 mg/kg administered as single dose; assay type: ADME, organism-based; settings: in vivo
Summary of the method: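 Fed male Alderley Park Han Wistar rats dosed po at 2.0 mg/kg as a suspension in 5% DMSO/95% HPMC/TWEEN; iv reference dose 2.0 mg/kg in 40% DMA/water. Single doses, at least two experiments of two animals each.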

[8] = Fraction unbound in dog serum; assay type: ADME, cell-free, Canis lupus familiaris; summary of the method: as §2
[9] = Fraction unbound in rat serum; assay type: ADME, cell-free; summary of the method: as §2
[10] = Volume of distribution at steady state in Alderley Park Han Wistar rat at 2.0 mg/kg, po and 2.0 mg/kg, iv administered as single dose; assay type: ADME, organism-based; settings: in vivo, read-out: Vdss
Summary of the method: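 Male Alderley Park Han Wistar rats, fed. Given single iv dose of 2.0 mg/kg as a solution in 40% DMA/water and single po dose of 2.0 mg/kg as a suspension in 5% DMSO/95% HPMC/TWEEN. At least two experiments, each with two animals.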

[11] = Fraction unbound in human serum; assay type: ADME, cell-free; summary of the method: as §2
[12] = Oral bioavailability in Beagle dog at 1.0 mg/kg administered as single dose; settings: in vivo
[13] = Volume of distribution at steady state in Beagle dog at 1.0 mg/kg, po and 1.0 mg/kg, iv administered as single dose; assay type: ADME, organism-based, Canis lupus familiaris; settings: in vivo, read-out: Vdss
Summary of the method: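 Beagle dogs, fasted. Given single iv dose of 1.0 mg/kg as a solution in 10% DMSO/90% Sorensons and single po dose of 1.0 mg/kg as a suspension in 5% DMSO/95% HPMC/TWEEN. At least two experiments, each with two animals.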

[14] = Intrinsic clearance in dog hepatocytes assessed as metabolic turnover measured per 10^6 cells
in vivo [15] = settings: Beagle, dog, plasma, iv, 1 mg/kg
[16] = Half life in Alderley Park Han Wistar rat at 2.0 mg/kg, iv administered as single dose; settings: in vivo
[17] = Half life in Beagle dog at 1.0 mg/kg, iv administered as single dose; settings: in vivo
[18] = Intrinsic clearance in human hepatocytes assessed as metabolic turnover measured per 10^6 cells
in vivo [19] = settings: Alderley Park Han Wistar, rat, plasma, iv, 2 mg/kg

Sequence of Cathepsin S (P25774 whole entry): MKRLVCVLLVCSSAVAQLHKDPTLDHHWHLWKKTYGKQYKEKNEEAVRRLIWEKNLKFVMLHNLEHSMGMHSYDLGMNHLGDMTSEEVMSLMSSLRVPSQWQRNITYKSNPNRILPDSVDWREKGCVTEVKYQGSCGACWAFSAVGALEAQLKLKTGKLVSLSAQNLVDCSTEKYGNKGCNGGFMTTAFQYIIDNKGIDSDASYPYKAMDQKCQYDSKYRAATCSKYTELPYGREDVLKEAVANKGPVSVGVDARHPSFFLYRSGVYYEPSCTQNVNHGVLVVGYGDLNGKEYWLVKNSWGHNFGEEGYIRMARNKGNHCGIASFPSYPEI
Sequence of Procathepsin L (P07711 whole entry): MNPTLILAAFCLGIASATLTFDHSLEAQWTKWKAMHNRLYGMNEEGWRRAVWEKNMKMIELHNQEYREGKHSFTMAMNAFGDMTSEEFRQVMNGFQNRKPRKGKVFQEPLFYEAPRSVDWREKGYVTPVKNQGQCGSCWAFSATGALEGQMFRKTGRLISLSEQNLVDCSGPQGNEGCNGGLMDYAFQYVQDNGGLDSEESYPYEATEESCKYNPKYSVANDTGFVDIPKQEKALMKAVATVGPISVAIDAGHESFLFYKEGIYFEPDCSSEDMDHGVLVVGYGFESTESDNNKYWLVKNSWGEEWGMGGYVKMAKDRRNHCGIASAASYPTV

Structure (SMILES) | IC50 (Cathepsin B) [nM] | logD [2] | IC50 (Procathepsin L) | IC50 (Cathepsin S) [nM] | microsomal CLint [3] [µL/min/mg] | solubility [4] [µM] | IC50 (Cathepsin K) [nM] | microsomal CLint [5] [µL/min/mg] | further results
CN(C)C(=O)[C@@H]1CCCC[C@H]1C(=O)NCC#N | 9820 | < 0.5 |  | 3700 | 5.1 | > 4600 | 257 | < 2 | Ratio IC50 (Homo sapiens): 14; IC50 (Procathepsin L; read-out: IC50): > 40000 nM
N#CC1(NC(=O)[C@@H]2CCCC[C@H]2C(=O)N2CCc3oc4ccccc4c3C2)CC1 |  | 3 |  |  |  | 580 (≈ 227 µg/mL) | 25 | > 350 | fraction unbound [6]: 0.12; bioavailability [7]: 0%
CN1CCN(C(=O)[C@@H]2CCCC[C@H]2C(=O)NCC#N)CC1 | 7630 | -0.1 |  | 2070 | 7.9 | 3560 (≈ 1040 µg/mL) | 37 |  | hepatocyte CLint [1]: < 2 µL/min/1e6 cells; IC50 (Procathepsin L; read-out: IC50): > 40000 nM
N#CC1(NC(=O)[C@@H]2CCCC[C@H]2C(=O)N2CCc3[nH]c4c(OC(F)(F)F)cccc4c3C2)CC1 | > 2900 | 4 | Not Active | > 4000 | 19 | 120 (≈ 56.9 µg/mL) | 2 | 53 | 
C[C@H](C#N)NC(=O)[C@@H]1CCCC[C@H]1C(=O)N1CCc2[nH]c3ccc(F)cc3c2C1 | 44900 | 3.1 |  | > 100000 | 12 | 460 (≈ 182 µg/mL) | 16.2 | > 250 | IC50 (Procathepsin L; read-out: IC50): > 100000 nM
Cc1cccc2c3c([nH]c12)CCN(C(=O)[C@@H]1CCCC[C@H]1C(=O)NC1(C#N)CC1)C3 | > 2900 | 3 | Not Active | > 4000 | 25 | 510 (≈ 206 µg/mL) | 3 | 179 | 
N#CC1(NC(=O)[C@@H]2CCCC[C@H]2C(=O)N2CCc3[nH]c4cccc(F)c4c3C2)CC1 | > 2900 | 3.2 | Not Active | > 4000 | 57 | 128 (≈ 52.3 µg/mL) | 10 | 322 | 
CCOc1cccc2c3c([nH]c12)CCN(C(=O)[C@@H]1CCCC[C@H]1C(=O)NC1(C#N)CC1)C3 | > 2900 | 3.1 | Not Active | > 4000 | 13 | 300 (≈ 130 µg/mL) | < 1 | 62 | 
N#Cc1cccc2c3c([nH]c12)CCN(C(=O)[C@@H]1CCCC[C@H]1C(=O)NC1(C#N)CC1)C3 | > 2900 | 2.5 | Not Active | > 4000 | 34 | 400 (≈ 166 µg/mL) | 2 | 80 | 
CC(C)(C)[C@@H](C#N)NC(=O)[C@@H]1CCCC[C@H]1C(=O)N1CCc2[nH]c3ccc(F)cc3c2C1 | 31200 | > 4.1 |  | > 100000 | 99 | 74 (≈ 32.5 µg/mL) | 785 | 195 | IC50 (Procathepsin L; read-out: IC50): > 100000 nM
N#CC1(NC(=O)[C@@H]2CCCC[C@H]2C(=O)N2CCc3[nH]c4ncccc4c3C2)CC1 | > 2900 | 2.1 | Not Active | > 4000 |  | 1500 (≈ 587 µg/mL) | 1 |  | fraction unbound [8]: 0.38; fraction unbound [9]: 0.42; bioavailability [7]: 12%; Vd [10]: 1.6 L/kg; fraction unbound [11]: 0.33; bioavailability [12]: 59%; Vd [13]: 0.9 L/kg
Cn1c2c(c3c(F)c(F)ccc31)CN(C(=O)[C@@H]1CCCC[C@H]1C(=O)NC1(C#N)CC1)CC2 | > 2900 | 2.8 | Not Active | > 4000 | 170 | 300 (≈ 132 µg/mL) | 3 | > 350 | 

Second part, led by results:

IC50 (Cathepsin B) [nM] | logD [2] | IC50 (Procathepsin L) | IC50 (Cathepsin S) [nM] | microsomal CLint [3] [µL/min/mg] | solubility [4] [µM] | IC50 (Cathepsin K) [nM] | microsomal CLint [5] [µL/min/mg] | Structure (SMILES) | further results
> 2900 | 2.4 | Not Active | > 4000 | 29 | 822 (≈ 346 µg/mL) |  |  | COc1ccc2[nH]c3c(c2c1)CN(C(=O)[C@@H]1CCCC[C@H]1C(=O)NC1(C#N)CC1)CC3 | hepatocyte CLint [1]: 20 µL/min/1e6 cells
> 2900 | 2.7 | Not Active | > 4000 | 26 | 910 (≈ 355 µg/mL) | 1 | 143 | N#CC1(NC(=O)[C@@H]2CCCC[C@H]2C(=O)N2CCc3[nH]c4ccccc4c3C2)CC1 | fraction unbound [6]: 0.23; bioavailability [7]: 8.2%
> 2900 |  | Not Active | > 4000 | 14 | 193 (≈ 90.4 µg/mL) |  |  | CS(=O)(=O)c1ccc2[nH]c3c(c2c1)CN(C(=O)[C@@H]1CCCC[C@H]1C(=O)NC1(C#N)CC1)CC3 | hepatocyte CLint [1]: 3.5 µL/min/1e6 cells
> 2900 | 3 | Not Active | > 4000 | 36 | 540 (≈ 221 µg/mL) | 4 | 89 | N#CC1(NC(=O)[C@@H]2CCCC[C@H]2C(=O)N2CCc3[nH]c4cc(F)ccc4c3C2)CC1 | 
> 2900 | 1.7 | Not Active | > 4000 | 4 | 1600 (≈ 750 µg/mL) | 17 | 23 | CS(=O)(=O)c1cccc2c3c([nH]c12)CCN(C(=O)[C@@H]1CCCC[C@H]1C(=O)NC1(C#N)CC1)C3 | 
> 2900 | 1.5 | Not Active | > 4000 | < 2 | 902 (≈ 423 µg/mL) | 34 | 7.2 | CS(=O)(=O)c1ccc2c3c([nH]c2c1)CCN(C(=O)[C@@H]1CCCC[C@H]1C(=O)NC1(C#N)CC1)C3 | 
3520 | 3 |  | > 4000 | 41 | 580 (≈ 237 µg/mL) | < 1 | > 250 | N#CC1(NC(=O)[C@@H]2CCCC[C@H]2C(=O)N2CCc3[nH]c4ccc(F)cc4c3C2)CC1 | fraction unbound [8]: 0.13; fraction unbound [9]: 0.16; hepatocyte CLint [1]: 126 µL/min/1e6 cells; hepatocyte CLint [14]: 6.7 µL/min/1e6 cells; bioavailability [7]: 3.8%; Vd [10]: 2.3 L/kg; clearance (in vivo [15]): 10 mL/min/kg; fraction unbound [11]: 0.14; IC50 (Procathepsin L; read-out: IC50): > 40000 nM; half-life [16]: 0.6 h; bioavailability [12]: 82%; half-life [17]: 1.8 h; hepatocyte CLint [18]: < 2.5 µL/min/1e6 cells; Vd [13]: 1.2 L/kg; clearance (in vivo [19]): 63 mL/min/kg
